{
  "source": "paper PMC4065287",
  "about": "(Diabetes Therapy, 2014)",
  "key": {"[1]": {"tested_on": "SGLT2", "settings": "cited from earlier work"}, "[2]": {"tested_on": "CD-1 mice", "settings": "2-year study; cited from earlier work"}, "[3]": {"tested_on": "SD rats", "settings": "cited from earlier work"}, "[4]": {"assay": "Urinary exposure extrapolations from bridging studies", "format": "in vivo", "settings": "mice, rats, and dogs"}, "[5]": {"tested_on": "human bladder transitional cell carcinoma (TCC) cell lines (T24, TCCSUP, UM-UC-3, J82, SW780, and EJ-1)", "assay": "In vitro cell proliferation of bladder TCC cell lines with test compounds", "format": "cell-based", "settings": "0.2, 2, 20 μg/mL, serum-free medium, 72 h", "outline": "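Low-passage TCC lines (<6 months from thaw) were seeded at 20,000 or 40,000 cells/well in RPMI 1640 + 10% FBS. After 24 h adherence and 24 h serum-free, cells got medium-only vehicle or test compound (0.2, 2, 20 μg/mL) serum-free for 72 h. Controls were a return to 10% FBS and continuous serum. Percent confluence was imaged every 2 h to build growth curves.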"}, "[6]": {"tested_on": "EJ-1 tumor xenografts", "assay": "In vivo mouse xenograft study, EJ-1", "parameters": "species or system athymic nude mice"}, "[7]": {"tested_on": "Salmonella typhimurium stains TA98, TA100, TA1535, and TA1537", "settings": "maximum concentrations (≤5,000 μg/plate) with or without metabolic activation"}, "[8]": {"tested_on": "Escherichia coli strain WP2 uvrA", "settings": "maximum concentrations (≤5,000 μg/plate) with or without metabolic activation"}, "[9]": {"tested_on": "Chinese hamster ovary (CHO) cells"}, "[10]": {"tested_on": "peripheral blood lymphocytes", "settings": "up to 200 mg/kg per day for 1 month"}, "[11]": {"tested_on": "bone marrow polychromatic erythrocytes"}, "[12]": {"tested_on": "primary hepatocyte cultures", "settings": "single oral dose up to 700 mg/kg"}, "[13]": {"tested_on": "CD-1 mice", "settings": "for carcinogenicity: oral gavage up to 24 months"}, "[14]": {"tested_on": "Harlan SD rats"}, "[15]": {"tested_on": "Beagle dogs"}, "[16]": {"tested_on": "liver, skeletal muscle, kidney, and adipose tissues", "settings": "male ZDF rats vs vehicle"}, "[17]": {"settings": "2-year rodent carcinogenicity studies"}, "[18]": {"settings": "human plasma after 10 mg MRHD of dapagliflozin; cited from earlier work"}, "[19]": {"tested_on": "more than 330 receptors, enzymes, ion channels, and transporters", "settings": "cited from earlier work"}, "[20]": {"assay": "in vivo", "settings": "both, Sprague-Dawley, rat, plasma, po, 200 mg/kg per day"}, "[21]": {"settings": "cited from earlier work"}, "[22]": {"settings": "human subjects, 10 mg dose; cited from earlier work"}, "[23]": {"settings": "chronic toxicology studies; cited from earlier work"}, "[24]": {"tested_on": "hormone receptors", "settings": "cited from earlier work"}, "[25]": {"settings": "cited from earlier work", "remark": "listed apart in the source"}, "[26]": {"tested_on": "TCC cell lines (T24, TCCSUP, UM-UC-3, J82, and SW780)", "assay": "In vitro cell proliferation of bladder TCC cell lines with increasing glucose", "format": "cell-based, human", "outline": "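Five TCC lines seeded at 40,000 or 80,000 cells/well in RPMI 1640 with 10% FBS, glucose set to 11 (control), 25, 35 or 50 mM. Cells were incubated 145 h in the incubator with live-cell imaging. Percent confluence was read every 2 h and growth curves were built over 145 h.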"}},
  "note": "Values joined by “and” are separate entries in the source; they are usually repeats but may differ in a detail not shown here. Equal entries are not always repeated. “Also recorded” adds a separate entry of the source. Where two headings read alike, the source gives them in different places.",
  "data": [
    {"smiles": "Cc1ccc([C@@H]2O[C@H](CO)[C@@H](O)[C@H](O)[C@H]2O)cc1Cc1ccc(-c2ccc(F)cc2)s1", "note": "[canagliflozin]", "values": [
      {"measurement": "selectivity for SGLT2 than for SGLT1", "setting": "[1]", "value": 200, "unit": "×"},
      {"measurement": "exposure multiple of clinical exposures", "setting": "[2]", "value": 14, "unit": "×"},
      {"measurement": "incidence of neoplasms or preneoplastic lesions", "setting": "[2]", "value": "did not increase the incidence"},
      {"measurement": "exposure multiple with increased incidence of neoplasms of the adrenals", "setting": "[3]", "value": "≥ 12", "unit": "×"},
      {"measurement": "exposure multiple with increased incidence of neoplasms of the renal tubules", "setting": "[3]", "value": "≥ 12", "unit": "×"}
    ]},
    {"smiles": "CCOc1ccc(Cc2cc([C@@H]3O[C@H](CO)[C@@H](O)[C@H](O)[C@H]3O)ccc2Cl)cc1", "note": "[dapagliflozin, (2S,3R,4R,5S,6R)-2-[4-chloro-3-(4-ethoxybenzyl)phenyl]-6-(hydroxymethyl)tetrahydro-2H-pyran-3,4,5-triol]", "values": [
      {"measurement": "extrapolated urinary concentrations relative to humans", "setting": "[4]", "value": "> 700", "unit": "×"},
      {"measurement": "in vitro TCC proliferation", "setting": "[5]", "value": "did not affect"},
      {"measurement": "body weight of treated animals", "setting": "[6]; EJ-1 and UM-UC-3 xenograft mice", "value": "no effect"},
      {"measurement": "exposure multiple of human clinical exposures", "setting": "[6]; EJ-1 and UM-UC-3 xenograft mice, parent", "value": "up to 75 ×"},
      {"measurement": "growth of tumor xenografts", "setting": "[6]; mouse, in vivo", "value": "no effect; also recorded: similar"},
      {"measurement": "bacterial reverse-mutation assay", "setting": "[7]", "value": "negative"},
      {"measurement": "bacterial reverse-mutation assay", "setting": "[8]", "value": "negative"},
      {"measurement": "level that produced cytogenetic alterations in vitro", "setting": "[9]", "value": 100, "unit": "µg/mL"},
      {"measurement": "chromosomal aberration induction", "setting": "[9]; absence of S9 stimulation", "value": "negative"},
      {"measurement": "clastogenic concentrations relative to total C max in humans with MRHD 10 mg", "setting": "[9]; with metabolic stimulation", "value": "≥ 735", "unit": "times"},
      {"measurement": "AUC multiple of MRHD", "setting": "[10]", "value": "≤ 2,602 × MRHD"},
      {"measurement": "C max multiple of MRHD", "setting": "[10]", "value": "≤ 544", "unit": "× MRHD"},
      {"measurement": "clastogenicity in peripheral blood lymphocytes", "setting": "[10]", "value": "no evidence of clastogenicity"},
      {"measurement": "bone marrow micronucleus genotoxicity", "setting": "[11]; 2 weeks, up to 250 mg/kg per day", "value": "not genotoxic"},
      {"measurement": "bone marrow micronucleus genotoxicity", "setting": "[11]; 3 days, up to 700 mg/kg per day", "value": "not genotoxic"},
      {"measurement": "unscheduled DNA synthesis", "setting": "[12]", "value": "did not induce an increase"},
      {"measurement": "exposure (AUC) multiple relative to human AUC at 10 mg", "setting": "[13]; females 2 mg/kg per day", "value": "~11", "unit": "×"},
      {"measurement": "exposure (AUC) multiple relative to human AUC at 10 mg", "setting": "[13]; females 10 mg/kg per day", "value": "~52", "unit": "×"},
      {"measurement": "exposure (AUC) multiple relative to human AUC at 10 mg", "setting": "[13]; females 20 mg/kg per day", "value": "~105", "unit": "×"},
      {"measurement": "carcinogenicity", "setting": "[13]; females, doses ≤20 mg/kg per day", "value": "not carcinogenic"},
      {"measurement": "incidence of background tumors or time to onset", "setting": "[13]; lymphoreticular, uterus and cervix, lung, liver neoplasms", "value": "did not increase the incidence"},
      {"measurement": "urinary bladder hyperplasia versus control", "setting": "[13]; male mice", "value": "did not increase urinary bladder hyperplasia"},
      {"measurement": "exposure (AUC) multiple relative to human AUC at 10 mg", "setting": "[13]; males 5 mg/kg per day", "value": "approximately 4 ×"},
      {"measurement": "exposure (AUC) multiple relative to human AUC at 10 mg", "setting": "[13]; males 15 mg/kg per day", "value": "~14", "unit": "×"},
      {"measurement": "exposure (AUC) multiple relative to human AUC at 10 mg", "setting": "[13]; males 40 mg/kg per day", "value": "~72", "unit": "×"},
      {"measurement": "carcinogenicity", "setting": "[13]; males, doses ≤40 mg/kg per day", "value": "not carcinogenic"},
      {"measurement": "carcinogenicity", "setting": "[14]; doses up to 10 mg/kg per day", "value": "not carcinogenic"},
      {"measurement": "exposure (AUC) multiple relative to human AUC at 10 mg", "setting": "[14]; females 0.5 mg/kg per day", "value": "~9", "unit": "×"},
      {"measurement": "exposure (AUC) multiple relative to human AUC at 10 mg", "setting": "[14]; females 2 mg/kg per day", "value": "~34", "unit": "×"},
      {"measurement": "microscopic changes in the kidney", "setting": "[14]; males only", "value": "exacerbation in severity of CPN and increased incidence and severity of minimal to marked atypical hyperplasia of renal cortical tubules"},
      {"measurement": "neoplasms affecting the renal tubules, adrenal gland, or testicular Leydig cells", "setting": "[14]; rat, in vivo", "value": "no dapagliflozin-related neoplasms"},
      {"measurement": "tumors or preneoplastic lesions in the urinary bladder", "setting": "[14]; rat, in vivo", "value": "no indications of any dapagliflozin-related tumors or preneoplastic lesions"},
      {"measurement": "proliferative or hyperplastic changes of the urinary bladder", "setting": "[15]; 1 year", "value": "did not show dapagliflozin-related proliferative or hyperplastic changes"},
      {"measurement": "exposure multiple of human clinical exposure", "setting": "[15]; 1 year, supratherapeutic doses", "value": "> 3,300 × and > 3,000 ×"},
      {"measurement": "urinary glucose excretion", "setting": "[15]; treated dogs (control 5–13 mg per day)", "value": "8,711–32,200 mg per day"},
      {"measurement": "probe sets showing significant changes", "setting": "[16]", "value": "less than 1%"},
      {"measurement": "levels of urinary glucose", "setting": "[17]", "value": "~200", "unit": "mM"},
      {"measurement": "maximum observed plasma concentration (C max)", "setting": "[18]", "value": 0.136, "unit": "µg/mL"},
      {"measurement": "selectivity for SGLT2 than for SGLT1", "setting": "[1]", "value": "1,200 ×"},
      {"measurement": "off-target interactions", "setting": "[19]", "value": "no off-target interactions"},
      {"measurement": "Cmax", "setting": "[20]", "value": "63 to 74", "unit": "µg/mL"},
      {"measurement": "overall incidence of malignancies and unspecified tumors", "setting": "[21]; July 15, 2011 cutoff (control 1.4%)", "value": 1.5, "unit": "%"},
      {"measurement": "urinary bladder tumors, incidence rate", "setting": "[21]; dapagliflozin groups (placebo 0.03)", "value": 0.15},
      {"measurement": "urinary bladder tumors, number of cases", "setting": "[21]; dapagliflozin groups (placebo 1)", "value": 9},
      {"measurement": "bladder cancer cases, percent of patients", "setting": "[21]; of 5,501 patients, July 15, 2011 cutoff", "value": 0.16, "unit": "%"},
      {"measurement": "urinary glucose, mean", "setting": "[22]", "value": 166, "unit": "mM"},
      {"measurement": "levels of urinary glucose", "setting": "[23]", "value": "400 to 500", "unit": "mM"},
      {"measurement": "binding to hormone receptors", "setting": "[24]", "value": "did not bind"},
      {"measurement": "oral bioavailability", "setting": "[25]", "value": "good"},
      {"measurement": "volume of distribution", "setting": "[25]", "value": "high"}
    ]},
    {"smiles": "OC[C@H]1OC(O)[C@H](O)[C@@H](O)[C@@H]1O", "note": "(some centres unmarked) [glucose]", "values": [
      {"measurement": "reduction of growth", "setting": "[26]; J82, 25 mM", "value": 37, "unit": "%"},
      {"measurement": "growth", "setting": "[26]; SW780, 25 mM", "value": "did not substantially alter"},
      {"measurement": "growth", "setting": "[26]; T24, 25 mM", "value": "did not substantially alter"},
      {"measurement": "reduction of growth", "setting": "[26]; T24, 35 mM", "value": 83, "unit": "%"},
      {"measurement": "reduction of growth", "setting": "[26]; TCCSUP, 25 mM", "value": 42, "unit": "%"},
      {"measurement": "reduction of growth", "setting": "[26]; UM-UC-3, 25 mM", "value": 73, "unit": "%"},
      {"measurement": "growth", "setting": "[26]; all cell lines at 35 mM and 50 mM, except T24 at 35 mM", "value": "completely inhibited"}
    ]}
  ]
}
